Source: ChEMBL document CHEMBL3272327, “Hypocholesterolemic activity of 1,3-bis(substituted phenoxy)-2-propanones” (J Med Chem, 1976)

Columns and labels:
[1] = system: Rattus norvegicus; experiment: Effect on RNA content in rat liver at 10 mg/kg/day administered for 16 days (reference value: 100 +/- 8%); assay type: ADME, organism-based; settings: in vivo, 384 h
[2] = system: Rattus norvegicus; experiment: Hypocholesterolemic activity in rat assessed as [14C]palmitic acid recovery at 10 mg/kg/day administered for 1 week measured after 22 hrs on day 7 by scintillation counting analysis (reference value: 98%); assay type: functional
Method in brief: (§1)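 Male Sprague-Dawley rats on lab chow dosed orally once daily for 1 week at 10 mg/kg/day, suspended in 1% CMC, or given vehicle alone. On day 7, 5 μCi [1-14C]palmitic acid given orally. Killed after 22 hr; organs made into 10% water homogenates. Aliquots of 0.1 cc of homogenate, urine, blood or feces were digested and scintillation counted. Output is % of dose per tissue, N = 6.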

[3] = system: Rattus norvegicus; experiment: Hypocholesterolemic activity in rat assessed as [14C]cholesterol level in spleen at 10 mg/kg/day administered for 1 week measured after 22 hrs on day 7 by scintillation counting analysis (reference value: 1.41 +/- 1.01%); assay type: functional
Method in brief: (§2)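 Male rats were dosed orally for 1 week (10 mg/kg/day) or with 1% CMC. On day 7 they received 5 μCi [4-14C]cholesterol orally and were killed after 22 hr. Organs were homogenized (10% in water); 0.1-cc aliquots of homogenate, urine, blood or feces were digested with Protosol. Samples were counted in toluene/Triton X-100 (2:1) scintillant with 0.4% PPO and 0.01% POPOP. Results are % of dose per tissue, N = 6.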

[4] = system: Rattus norvegicus; experiment: Hypocholesterolemic activity in Sprague-Dawley rat assessed as serum cholesterol level at 5 mg/kg/day, po administered via intubation measured on day 4 by Liebermann-Burchard reaction (reference value: 100 +/- 7%); assay type: functional
[5] = system: Rattus norvegicus; experiment: Effect on kidney weight in rat at 1 mg/kg/day administered for 16 days measured 24 hrs after last drug dosage relative to total body weight (reference value: 0.92 +/- 0.04%); assay type: ADME, organism-based; settings: in vivo
[6] = system: Rattus norvegicus; experiment: Hypocholesterolemic activity in rat assessed as serum glycerol level at 10 mg/kg/day administered for 14 days (reference value: 100 +/- 39%); assay type: functional
[7] = system: Rattus norvegicus; experiment: Hypocholesterolemic activity in rat assessed as [14C]palmitic acid level in stomach at 10 mg/kg/day administered for 1 week measured after 22 hrs on day 7 by scintillation counting analysis (reference value: 0.65 +/- 0.46%); assay type: functional; method in brief: as §1
[8] = system: Rattus norvegicus; experiment: Hypocholesterolemic activity in [14C]palmitic acid-treated rat assessed as increase in free fatty acid accumulation in liver at 10 mg/kg/day administered for 1 week by scintillation counting analysis; assay type: functional
[9] = Toxicity in ip dosed CF1 mouse assessed as animal death; assay type: organism-based; settings: in vivo
Method in brief: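 Male CF1 mice given active propanones ip over 10 mg to 6 g/kg where solubility allowed; deaths recorded to estimate LD50.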

[10] = system: Rattus norvegicus; experiment: Hypocholesterolemic activity in rat assessed as [14C]cholesterol level in large intestine at 10 mg/kg/day administered for 1 week measured after 22 hrs on day 7 by scintillation counting analysis (reference value: 19.12 +/- 5.62%); assay type: functional; method in brief: as §2
[11] = system: Rattus norvegicus; experiment: Effect on food intake in rat at 50 mg/kg/day measured during second week (reference value: 23.4 +/- 1.8 gms); assay type: ADME, organism-based; settings: in vivo
Method in brief: (§3)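 Male rats dosed orally at 1, 5, 10 or 50 mg/kg/day in 1% CMC. Average food intake in grams per rat per week measured over a 2-week period, first and second weeks reported separately. N = 8, Student's t test against the 1% CMC control.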

[12] = system: Rattus norvegicus; experiment: Effect on vas deferens and epididymis weight in rat at 10 mg/kg/day administered for 16 days measured 24 hrs after last drug dosage relative to total body weight (reference value: 0.22 to 0.24%); assay type: ADME, organism-based; settings: in vivo
[13] = system: Rattus norvegicus; experiment: Effect on food intake in rat at 50 mg/kg/day measured during first week (reference value: 19.1 +/- 1.7 gms); assay type: ADME, organism-based; settings: in vivo; method in brief: as §3
[14] = system: Rattus norvegicus; experiment: Hypocholesterolemic activity in rat assessed as [14C]palmitic acid level in liver at 10 mg/kg/day administered for 1 week measured after 22 hrs on day 7 by scintillation counting analysis (reference value: 8.06 +/- 1.33%); assay type: functional; method in brief: as §1
[15] = system: Rattus norvegicus; experiment: Hypocholesterolemic activity in rat assessed as [14C]cholesterol level in small intestine at 10 mg/kg/day administered for 1 week measured after 22 hrs on day 7 by scintillation counting analysis (reference value: 22.09 +/- 5.68%); assay type: functional; method in brief: as §2
[16] = system: Rattus norvegicus; experiment: Hypocholesterolemic activity in rat assessed as [14C]cholesterol level in vas deferens at 10 mg/kg/day administered for 1 week measured after 22 hrs on day 7 by scintillation counting analysis (reference value: 0.03 +/- 0.02%); assay type: functional; method in brief: as §2
[17] = system: Rattus norvegicus; experiment: Effect on heart weight in rat at 5 mg/kg/day administered for 16 days measured 24 hrs after last drug dosage relative to total body weight (reference value: 0.37 +/- 0.04%); assay type: ADME, organism-based; settings: in vivo
[18] = system: Rattus norvegicus; experiment: Effect on vas deferens and epididymis weight in rat at 5 mg/kg/day administered for 16 days measured 24 hrs after last drug dosage relative to total body weight (reference value: 0.22 +/- 0.04%); assay type: ADME, organism-based; settings: in vivo
[19] = system: Rattus norvegicus; experiment: Hypocholesterolemic activity in rat assessed as [14C]cholesterol level in blood at 10 mg/kg/day administered for 1 week measured after 22 hrs on day 7 by scintillation counting analysis (reference value: 0.01 +/- 0.01%); assay type: functional; method in brief: as §2
[20] = system: Rattus norvegicus; experiment: Decrease in lipase level in rat liver at 10 mg/kg/day administered for 16 days (reference value: 100 +/- 39%); assay type: functional; parameters: scale not given: the % may be the effect or the level left
[21] = system: Rattus norvegicus; experiment: Effect on food intake in rat at 1 mg/kg/day measured during second week (reference value: 23.4 +/- 1.8 gms); assay type: ADME, organism-based; settings: in vivo; method in brief: as §3
[22] = system: Rattus norvegicus; experiment: Effect on spleen weight in rat at 10 mg/kg/day administered for 16 days measured 24 hrs after last drug dosage relative to total body weight (reference value: 0.55 +/- 0.12%); assay type: ADME, organism-based; settings: in vivo
[23] = system: Rattus norvegicus; experiment: Effect on body weight in rat at 10 mg/kg/day administered for 16 days measured on day 16 (reference value: 233 +/- 16 gms); assay type: ADME, organism-based; settings: in vivo, 384 h
Method in brief: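 Male Sprague-Dawley rats with chow and water ad libitum. Compound suspended in 1% CMC-water and given orally by intubation needle at 11:00 a.m., 1, 5, 10 or 50 mg/kg/day, for 16 days. Body weight (g) recorded on days 0, 7 and 16. N = 8.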

[24] = system: Rattus norvegicus; experiment: Hypocholesterolemic activity in rat assessed as [14C]palmitic acid level in heart at 10 mg/kg/day administered for 1 week measured after 22 hrs on day 7 by scintillation counting analysis (reference value: 0.23 +/- 0.10%); assay type: functional; method in brief: as §1
[25] = system: Rattus norvegicus; experiment: Hypocholesterolemic activity in [14C]palmitic acid-treated rat assessed as decrease in 14C fatty acid incorporation into phospholipid fraction in liver at 10 mg/kg/day administered for 1 week by scintillation counting analysis; assay type: functional; parameters: scale not given: the % may be the effect or the level left
[26] = system: Rattus norvegicus; experiment: Hypocholesterolemic activity in rat assessed as [14C]cholesterol level in testes at 10 mg/kg/day administered for 1 week measured after 22 hrs on day 7 by scintillation counting analysis (reference value: 0.24 +/- 0.17%); assay type: functional, Testis; method in brief: as §2
[27] = system: Rattus norvegicus; experiment: Hypocholesterolemic activity in rat assessed as [14C]palmitic acid level in small intestine at 10 mg/kg/day administered for 1 week measured after 22 hrs on day 7 by scintillation counting analysis (reference value: 4.43 +/- 1.43%); assay type: functional; method in brief: as §1
[28] = system: Rattus norvegicus; experiment: Effect on food intake in rat at 1 mg/kg/day measured during first week (reference value: 19.1 +/- 1.7 gms); assay type: ADME, organism-based; settings: in vivo; method in brief: as §3

Cc1ccc(OCC(=O)COc2ccc(C)cc2)cc1
Activity [1]: 104% | Activity [2]: 96.75% | Activity [3]: 1.86% | Activity [4]: 74% | Activity [5]: 0.79% | Activity [6]: 24% | Activity [7]: 0.48% | Activity [8]: 10% | LD50 [9]: 1500 mg/kg | Activity [10]: 12.84% | Activity [11]: 28.2 g | Activity [12]: 0.24% | Activity [13]: 18.9 g | Activity [14]: 9.26% | Activity [15]: 22.56% | Activity [16]: 0.07% | Activity [17]: 0.43% | Activity [18]: 0.21% | Activity [19]: 0.01% | Activity [20]: 68% | Activity [21]: 29.2 g | Activity [22]: 0.6% | Activity [23]: 234 g | Activity [24]: 0.26% | Activity [25]: 16% | Activity [26]: 0.33% | Activity [27]: 6.05% | Activity [28]: 19.2 g
